For 2 molecules, log2FC results are on record in ChEMBL document CHEMBL5674883, “The Heterochromatin Landscape in Migrating Cells and the Importance of H3K27me3 for Associated Transcriptome Alterations” (Cells, 2018).

What all share (assay type): cell-based
The target in assay [1] is Histone-lysine N-methyltransferase EZH2 (Mus musculus) (UniProt Q61188). Nature of the assay: Inhibition of EZH2 in mouse B16-F1 migrating cells assessed as fold change in H3K27me3-dependent regulated Pxdc1-mRNA expression at 3 uM measured by […] analysis relative to control cells. In outline: (§1)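 Confluent B16-F1 cells on fibronectin-coated plates were scratched at multiple sites, washed once with DMEM and left to migrate 3 h in growth medium (37 °C, 7% CO2); unscratched cells served as control. GSK343 (3 µM) was added 3 h before lysis. Poly A mRNA was sequenced (RNA-seq), with 5 replicates for untreated and 3 for treated cells. Differential expression was called by linear model with batch correction, at FDR <0.05 and fold change ≥1.3.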
Histone-lysine N-methyltransferase EZH2 (Mus musculus), sequence (Q61188 whole entry): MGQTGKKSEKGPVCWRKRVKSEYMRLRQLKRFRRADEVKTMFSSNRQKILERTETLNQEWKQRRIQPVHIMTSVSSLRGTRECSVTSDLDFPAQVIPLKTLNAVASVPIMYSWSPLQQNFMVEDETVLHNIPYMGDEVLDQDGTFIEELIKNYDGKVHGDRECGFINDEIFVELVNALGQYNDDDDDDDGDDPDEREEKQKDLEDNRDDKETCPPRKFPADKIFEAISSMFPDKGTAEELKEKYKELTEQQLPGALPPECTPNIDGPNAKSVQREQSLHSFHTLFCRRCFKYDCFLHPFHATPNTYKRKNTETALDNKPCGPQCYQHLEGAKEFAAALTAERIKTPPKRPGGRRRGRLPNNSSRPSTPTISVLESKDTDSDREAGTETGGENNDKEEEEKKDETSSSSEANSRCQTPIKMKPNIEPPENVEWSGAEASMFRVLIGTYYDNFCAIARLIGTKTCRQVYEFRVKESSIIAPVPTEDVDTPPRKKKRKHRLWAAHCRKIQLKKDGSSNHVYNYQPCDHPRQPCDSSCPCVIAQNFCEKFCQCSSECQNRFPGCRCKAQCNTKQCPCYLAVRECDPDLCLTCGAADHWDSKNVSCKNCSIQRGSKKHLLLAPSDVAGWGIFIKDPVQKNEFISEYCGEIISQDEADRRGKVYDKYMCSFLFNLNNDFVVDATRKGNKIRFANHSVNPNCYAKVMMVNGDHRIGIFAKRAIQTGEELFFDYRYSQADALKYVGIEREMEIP

The target is the same in assay [2]. Put plainly: Inhibition of EZH2 in mouse B16-F1 migrating cells assessed as fold change in H3K27me3-dependent regulated Mir22hg-mRNA expression at 3 uM measured by […] analysis relative to control cells. In outline:
as §1

The target is the same in assay [3]. Put plainly: Inhibition of EZH2 in mouse B16-F1 migrating cells assessed as fold change in H3K27me3-independent regulated Bnip3-mRNA expression at 3 uM measured by […] analysis relative to control cells. In outline:
as §1

For assay [4] the target is unchanged. Put plainly: Inhibition of EZH2 in mouse B16-F1 migrating cells assessed as fold change in H3K27me3-independent regulated Dusp10-mRNA expression at 3 uM measured by […] analysis relative to control cells. In outline:
as §1

The target is the same in assay [5]. Put plainly: Inhibition of EZH2 in mouse B16-F1 migrating cells assessed as fold change in H3K27me3-independent regulated Cep290-mRNA expression at 3 uM measured by […] analysis relative to control cells. The gist of the method: as §1
Assay [6] has the same target. Nature of the assay: Inhibition of EZH2 in mouse B16-F1 migrating cells assessed as fold change in H3K27me3-buffered regulated Ndufv3-mRNA expression at 3 uM measured by […] analysis relative to control cells. The gist of the method: (§2)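 Confluent B16-F1 cells on fibronectin-coated plates, cultured at 37 °C and 7% CO2, were scratched at multiple sites to induce migration. They were then held 3 h in growth medium containing 3 µM GSK343, with the inhibitor added 3 h before lysis. Unscratched cells served as controls. Poly A mRNA was analysed by RNA-seq (n=3 GSK343, n=5 controls). Linear models removed batch effects, and buffered genes were those altered only under GSK343 (FDR <0.05, fold change >1.3).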

Assay [7] shares this target. Put plainly: Inhibition of EZH2 in mouse B16-F1 migrating cells assessed as fold change in H3K27me3-buffered regulated Ttc14-mRNA expression at 3 uM measured by ChIP-seq analysis relative to control cells. In outline: as §1
The target is the same in assay [8]. Nature of the assay: Inhibition of EZH2 in mouse B16-F1 migrating cells assessed as fold change in H3K27me3-buffered regulated Gulp1-mRNA expression at 3 uM measured by […] analysis relative to control cells. In outline:
as §2

The target is the same in assay [9]. Nature of the assay: Inhibition of EZH2 in mouse B16-F1 migrating cells assessed as fold change in H3K27me3-buffered regulated Arid4a-mRNA expression at 3 uM measured by ChIP-seq analysis relative to control cells. In outline:
as §2

Assay [10] has the same target. Put plainly: Inhibition of EZH2 in mouse B16-F1 migrating cells assessed as fold change in H3K27me3-buffered regulated Foxa1-mRNA expression at 3 uM measured by […] analysis relative to control cells. The gist of the method: as §2
In assay [11] the target is T1, RNA polymerase II (Mus musculus) (UniProt P08775+Q8CFI7+P97760+A0A3Q4L2S8+Q80UW8+P61219+P62488+Q923G2+P60898+O08740+Q63871+P62876). Nature of the assay: Inhibition of RNA polymerase II in mouse B16-F1 migrating cells assessed as fold change in Borcs8-RNA stability at 0.1 mM measured by […] analysis relative to control cells. In outline:
(§3)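 Mouse B16-F1 melanoma cells grown to confluence on fibronectin in DMEM/10% FCS at 37 °C, 7% CO2. Migration induced by multiple scratches and 3 h incubation; unscratched controls. DRB 0.1 mM added 3 h before lysis. RNA from poly A-selected mRNA was sequenced (RNA-seq, three replicates per DRB group). Fold change computed for DRB-treated migrating vs DRB-treated control cells; cutoffs fold change >1.3, FDR <0.05.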

For assay [12], the target named is T1, RNA polymerase II (Mus musculus). Nature of the assay: Inhibition of RNA polymerase II in mouse B16-F1 migrating cells assessed as fold change in Rps15-RNA stability at 0.1 mM measured by […] analysis relative to control cells.
Assay [13] shares this target. Put plainly: Inhibition of RNA polymerase II in mouse B16-F1 migrating cells assessed as fold change in Kcnab2-RNA stability at 0.1 mM measured by ChIP-seq analysis relative to control cells. In outline: as §3
For assay [14] the target is unchanged. Put plainly: Inhibition of RNA polymerase II in mouse B16-F1 migrating cells assessed as fold change in Mad2l2-RNA stability at 0.1 mM measured by ChIP-seq analysis relative to control cells.
The target is the same in assay [15]. Put plainly: Inhibition of RNA polymerase II in mouse B16-F1 migrating cells assessed as fold change in Acbd6-RNA stability at 0.1 mM measured by […] analysis relative to control cells.
Assay [16] shares this target. Put plainly: Inhibition of RNA polymerase II in mouse B16-F1 migrating cells assessed as fold change in Rpl7-RNA stability at 0.1 mM measured by […] analysis relative to control cells.
The target is the same in assay [17]. Put plainly: Inhibition of RNA polymerase II in mouse B16-F1 migrating cells assessed as fold change in Eri3-RNA stability at 0.1 mM measured by ChIP-seq analysis relative to control cells.
Assay [18] has the same target. Put plainly: Inhibition of RNA polymerase II in mouse B16-F1 migrating cells assessed as fold change in Eif2s3x-RNA stability at 0.1 mM measured by […] analysis relative to control cells. The gist of the method: as §3
Assay [19] has the same target. Nature of the assay: Inhibition of RNA polymerase II in mouse B16-F1 migrating cells assessed as fold change in Gtf3c4-RNA stability at 0.1 mM measured by ChIP-seq analysis relative to control cells.
Assay [20] has the same target. Put plainly: Inhibition of RNA polymerase II in mouse B16-F1 migrating cells assessed as fold change in Orc4-RNA stability at 0.1 mM measured by […] analysis relative to control cells.
Assay [21] shares this target. Nature of the assay: Inhibition of RNA polymerase II in mouse B16-F1 migrating cells assessed as fold change in Tbp-RNA stability at 0.1 mM measured by […] analysis relative to control cells.
For assay [22] the target is unchanged. Put plainly: Inhibition of RNA polymerase II in mouse B16-F1 migrating cells assessed as fold change in Phf20l1-RNA stability at 0.1 mM measured by […] analysis relative to control cells.
The target is the same in assay [23]. Put plainly: Inhibition of RNA polymerase II in mouse B16-F1 migrating cells assessed as fold change in Polr3f-RNA stability at 0.1 mM measured by […] analysis relative to control cells.
For assay [24] the target is unchanged. Nature of the assay: Inhibition of RNA polymerase II in mouse B16-F1 migrating cells assessed as fold change in Zfp367-RNA stability at 0.1 mM measured by […] analysis relative to control cells.

`CCCc1cc(C)[nH]c(=O)c1CNC(=O)c1cc(-c2ccnc(N3CCN(C)CC3)c2)cc2c1cnn2C(C)C`: the log2FC in assay [1] is -0.09; in assay [2] it was 0.05; in assay [3], 0.68; in assay [4], 0.57; in assay [5] it was -0.62; in [6] it was 0.38. In addition, the log2FC was -0.44 in assay [7], -0.44 in [8], -0.47 in assay [9] and -0.77 in [10].
Regarding `OC[C@H]1O[C@@H](n2cnc3cc(Cl)c(Cl)cc32)[C@H](O)[C@@H]1O`, the log2FC in [11] is 0.57; in [12], 0.53; in assay [13] it was 0.49; in assay [14] it was 0.43; in assay [15], 0.43; in [16], 0.41. The log2FC in assay [17] is 0.38; in assay [18], -0.51; in [19], -0.54; in assay [20], -0.54; in assay [21], -0.56; in [22], -0.65. In addition, the log2FC in [23] is -0.8; in assay [24], -0.87.
